Reference: ChEMBL document CHEMBL4177542, “A New Combination of a Pleuromutilin Derivative and Doxycycline for Treatment of Multidrug-Resistant Acinetobacter baumannii” (J Med Chem, 2017)
≈ marks a conversion by molar mass, not a printed value.

Assays:
Vero = assay: Cytotoxicity against African green monkey Vero cells after 72 hrs by MTT assay; type: cell-based, Chlorocebus sabaeus; conditions: Chlorocebus sabaeus, Vero, 72 h; read-out: IC50
Outline: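 Vero (ATCC CCL-81) cells in Eagle's MEM with 10% FBS and penicillin-streptomycin, in 96-well plates. Serial dilutions from 0.78 to 200 μg/mL. Tunicamycin, colistin or tobramycin as controls on each plate. Viability by MTT, giving IC50.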

Pseudomonas aeruginosa [1] = assay: Growth inhibition of Pseudomonas aeruginosa ATCC 27853 after 48 hrs by resazurin dye based microdilution method; type: functional; conditions: ATCC 27853, 48 h
Outline: (§1)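 Broth microdilution in tryptic soy broth. Mid-log cultures (OD600 0.5) treated with serial dilutions from a DMSO stock (1 mg per 100 μL) for 48 h at 37 °C. Resazurin (stock 0.02%) then added for 1 h at 37 °C. MIC is the lowest concentration staying blue; MBC is blue retained over 4 h (99.9% kill), with CFU plating when needed.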

Pseudomonas aeruginosa [2] = assay: Synergistic antibacterial activity against Pseudomonas aeruginosa ATCC 27853 at 60:1 compound to doxycycline ratio after 48 hrs by resazurin dye based microdilution broth checkerboard method; type: functional; conditions: ATCC 27853, 48 h
Outline: (§2)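 Checkerboard broth microdilution of drug pairs in tryptic soy broth on mid-log cultures (OD 0.5), 48 h at 37 °C. Growth read by resazurin (pink growth, blue no growth). MBC is blue retained over 4 h, CFU plating where needed. ΣFIC = C_A/MIC_A + C_B/MIC_B, taken at the growth/no-growth interface wells; ΣFIC <0.5 counts as synergy.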

Staphylococcus aureus [3] = assay: Growth inhibition of Staphylococcus aureus ATCC 25923 after 48 hrs by resazurin dye based microdilution method; type: functional; conditions: ATCC 25923, 48 h; outline: as §1
Escherichia coli [4] = assay: Growth inhibition of Escherichia coli ATCC 10798 after 48 hrs by resazurin dye based microdilution method; type: functional; conditions: ATCC 10798, 48 h; outline: as §1
Pseudomonas aeruginosa [5] = assay: Synergistic bactericidal activity against Pseudomonas aeruginosa ATCC 27853 at 2:1 compound to doxycycline ratio after 48 hrs by resazurin dye based microdilution broth checkerboard method; type: functional; conditions: ATCC 27853, 48 h, read-out: MBC99.9; outline: as §2
Acinetobacter baumannii [6] = assay: Synergistic antibacterial activity against Acinetobacter baumannii ATCC 19606 at 35:1 compound to doxycycline ratio after 48 hrs by resazurin dye based microdilution broth checkerboard method; type: functional; conditions: ATCC 19606 = CIP 70.34 = JCM 6841, 48 h
Outline: (§3)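 Microdilution broth checkerboard of the compound combined with doxycycline, using the resazurin broth method (48 h, 37 °C, blue = no growth). ΣFIC = C_A/MIC_A + C_B/MIC_B, taken at the growth–no growth interface wells; ΣFIC below 0.5 is scored as synergy. MBC for the fixed-ratio combinations read as the 4 h resazurin endpoint.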

Klebsiella pneumoniae [7] = assay: Synergistic antibacterial activity against Klebsiella pneumoniae ATCC 8047 at 60:1 compound to doxycycline ratio after 48 hrs by resazurin dye based microdilution broth checkerboard method; type: functional; conditions: ATCC 8047, 48 h; outline: as §2
Acinetobacter baumannii [8] = assay: Synergistic antibacterial activity against Acinetobacter baumannii ATCC 19606 infected in C57BL/6 mouse assessed as survival rate at compound to doxycycline ratio of 35:1 at 2 mg/kg, ip administered as single dose measured for 5 days (reference value: <20%); type: functional; conditions: ATCC 19606 = CIP 70.34 = JCM 6841, ip, 120 h
Outline: (§4)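 C57BL/6 mice (n = 5 per group; 4 untreated controls) infected intraperitoneally with A. baumannii ATCC19606 grown at 37 °C and collected by centrifugation, at a dose giving 75% death. Single intraperitoneal dose (2 to 60 mg/kg) given 1 h after infection. Mice monitored for 5 days, with death as the end point; survival rate recorded.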

Acinetobacter baumannii [9] = assay: Bactericidal activity against Acinetobacter baumannii ATCC 19606 after 48 hrs by resazurin dye based microdilution method; type: functional; conditions: ATCC 19606 = CIP 70.34 = JCM 6841, 48 h, read-out: MBC99.9
Outline: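 A. baumannii ATCC 19606 grown in tryptic soy broth, 37 °C with shaking, to mid-log (OD 0.5). Cultures treated with serial dilutions of inhibitor (DMSO stock 1 mg/100 μL), 48 h at 37 °C. Resazurin then added, 1 h at 37 °C with shaking. MIC is the lowest concentration staying blue; MBC is blue retained over 4 h, with CFU plating if needed (99.9% kill).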

Acinetobacter baumannii [10] = assay: Potentiation of doxycycline-induced antimicrobial activity against Acinetobacter baumannii ATCC 19606 at 0.2 ug/ml in presence of 0.025 ug/ml doxycycline by microdilution broth checkerboard method; type: functional, ATCC 19606 = CIP 70.34 = JCM 6841
Outline: (§5)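 A. baumannii ATCC 19606 in a broth microdilution checkerboard with doxycycline, 96 concentration combinations. ΣFIC = C_A/MIC_A + C_B/MIC_B, taken for wells at the growth/no-growth interface; ΣFIC <0.5 counts as synergy.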

Acinetobacter baumannii [11] = assay: Synergistic bactericidal activity against Acinetobacter baumannii ATCC 19606 at 60:1 compound to doxycycline ratio after 48 hrs by resazurin dye based microdilution broth checkerboard method; type: functional; conditions: ATCC 19606 = CIP 70.34 = JCM 6841, 48 h, read-out: MBC99.9; outline: as §2
Escherichia coli [12] = assay: Synergistic antibacterial activity against Escherichia coli ATCC 10798 at 60:1 compound to doxycycline ratio after 48 hrs by resazurin dye based microdilution broth checkerboard method; type: functional; conditions: ATCC 10798, 48 h; outline: as §2
Acinetobacter baumannii [13] = assay: Synergistic bactericidal activity against Acinetobacter baumannii ATCC 19606 at 2:1 compound to doxycycline ratio after 48 hrs by resazurin dye based microdilution broth checkerboard method; type: functional; conditions: ATCC 19606 = CIP 70.34 = JCM 6841, 48 h, read-out: MBC99.9; outline: as §2
Pseudomonas aeruginosa [14] = assay: Bactericidal activity against Pseudomonas aeruginosa ATCC 27853 after 48 hrs by resazurin dye based microdilution method; type: functional; conditions: ATCC 27853, 48 h, read-out: MBC99.9; outline: as §1
[15] = Solubility of the compound in water at 10 mg after 24 hrs by HPLC based shake flask method; type: physicochemical
Klebsiella pneumoniae [16] = assay: Synergistic bactericidal activity against Klebsiella pneumoniae ATCC 8047 at 35:1 compound to doxycycline ratio after 48 hrs by resazurin dye based microdilution broth checkerboard method; type: functional; conditions: ATCC 8047, 48 h, read-out: MBC99.9; outline: as §3
Acinetobacter baumannii [17] = assay: Potentiation of doxycycline-induced antimicrobial activity against Acinetobacter baumannii ATCC 19606 at 1.56 ug/ml in presence of 0.025 ug/ml doxycycline by microdilution broth checkerboard method; type: functional, ATCC 19606 = CIP 70.34 = JCM 6841; outline: as §5
[18] = Efflux ratio of apparent permeability in human Caco2 cells; type: ADME, cell-based; conditions: Caco-2
Acinetobacter baumannii [19] = assay: Potentiation of doxycycline-induced antimicrobial activity against Acinetobacter baumannii ATCC 19606 at 0.78 ug/ml in presence of 0.025 ug/ml doxycycline by microdilution broth checkerboard method; type: functional, ATCC 19606 = CIP 70.34 = JCM 6841; outline: as §5
Staphylococcus aureus [20] = assay: Bactericidal activity against Staphylococcus aureus ATCC 25923 after 48 hrs by resazurin dye based microdilution method; type: functional; conditions: ATCC 25923, 48 h, read-out: MBC99.9; outline: as §1
Acinetobacter baumannii [21] = assay: Antibacterial activity against Acinetobacter baumannii ATCC 19606 infected in C57BL/6 mouse assessed as survival rate at 4 mg/kg, ip administered as single dose measured for 5 days (reference value: <20%); type: functional; conditions: ATCC 19606 = CIP 70.34 = JCM 6841, ip, 120 h; outline: as §4
Staphylococcus aureus [22] = assay: Synergistic antibacterial activity against Staphylococcus aureus ATCC 25923 at 2:1 compound to doxycycline ratio after 48 hrs by resazurin dye based microdilution broth checkerboard method; type: functional; conditions: ATCC 25923, 48 h; outline: as §2
Staphylococcus aureus [23] = assay: Synergistic bactericidal activity against Staphylococcus aureus ATCC 25923 at 2:1 compound to doxycycline ratio after 48 hrs by resazurin dye based microdilution broth checkerboard method; type: functional; conditions: ATCC 25923, 48 h, read-out: MBC99.9; outline: as §2

Compound `C=C[C@]1(C)C[C@@H](OC(=O)CSC(C)(C)CNC(=O)[C@H](N)C(C)C)[C@]2(C)[C@H](C)CC[C@]3(CC[C@@H](O)[C@H]32)[C@@H](C)[C@@H]1O` has an IC50 (Vero) of 45.3 µg/mL (≈ 79.9 µM), an MIC (Pseudomonas aeruginosa [1]) greater than 25 µg/mL and an MIC (Pseudomonas aeruginosa [2]) of 12.5 µg/mL. The MIC (Staphylococcus aureus [3]) was 12.5 µg/mL (≈ 22.1 µM), the MIC (Escherichia coli [4]) was 3.13 µg/mL (≈ 5.52 µM) and the MBC (Pseudomonas aeruginosa [5]) was 12.5 µg/mL. For the same compound, the MIC (Acinetobacter baumannii [6]) was 0.4 µg/mL, the MIC (Klebsiella pneumoniae [7]) was 1.56 µg/mL and the survival at 2 mg/kg (Acinetobacter baumannii [8]) was 60%. For the same compound, the MBC (Acinetobacter baumannii [9]) was 3.13 to 6.25 µg/mL (≈ 5.52 to 11 µM), the “fractional inhibitory concentration index (FICI)” value (Acinetobacter baumannii [10]) was 0.16 and the MBC (Acinetobacter baumannii [11]) was 2 µg/mL. It also gave an MIC (Escherichia coli [12]) of 0.25 µg/mL, an MBC (Acinetobacter baumannii [13]) of 2 µg/mL and an MBC (Pseudomonas aeruginosa [14]) greater than 25 µg/mL. For the same compound, the solubility [15] was “Soluble”, the MBC (Klebsiella pneumoniae [16]) was 1.56 µg/mL and the “fractional inhibitory concentration index (FICI)” value (Acinetobacter baumannii [17]) was 0.38. The efflux ratio [18] was 5, the “fractional inhibitory concentration index (FICI)” value (Acinetobacter baumannii [19]) was 0.25 - 0.37 and the MBC (Staphylococcus aureus [20]) was 25 µg/mL (≈ 44.1 µM). The survival at 4 mg/kg (Acinetobacter baumannii [21]) was 80%, the MIC (Staphylococcus aureus [22]) was 12.5 µg/mL and the MBC (Staphylococcus aureus [23]) was 25 µg/mL.
